The source made the active and inactive calls. No cut-off for these calls is given here.
How the values were obtained:
MCF7 = assay: Antiproliferative activity against human MCF7 cells; type: functional
COLO 205 = assay: Antiproliferative activity against human COLO205 cells; type: functional
DU-145 = assay: Antiproliferative activity against human DU145 cells; type: functional
SF-539 = assay: Antiproliferative activity against human SF539 cells; type: functional
MOLT-4 = assay: Antiproliferative activity against human MOLT4 cells; type: functional
SN12C = assay: Antiproliferative activity against human SN12C cells; type: functional
IGROV-1 = assay: Antiproliferative activity against human IGROV1 cells; type: functional
SF-295 = assay: Antiproliferative activity against human SF295 cells; type: functional
NCI-H460 = assay: Antiproliferative activity against human NCI-H460 cells; type: functional
UACC-62 = assay: Antiproliferative activity against human UACC62 cells; type: functional
SR = assay: Antiproliferative activity against human SR cells; type: functional
OVCAR-3 = assay: Antiproliferative activity against human OVCAR-3 cells; type: functional
U-251 = assay: Antiproliferative activity against human U251 cells; type: functional
[1] = molecular target: T1, DNA topoisomerase 1 (Homo sapiens) (UniProt P11387); assay: Inhibition of human recombinant topoisomerase-1-mediated 117bp DNA oligonucleotide cleavage at 10 uM by PAGE
T1 sequence (whole entry): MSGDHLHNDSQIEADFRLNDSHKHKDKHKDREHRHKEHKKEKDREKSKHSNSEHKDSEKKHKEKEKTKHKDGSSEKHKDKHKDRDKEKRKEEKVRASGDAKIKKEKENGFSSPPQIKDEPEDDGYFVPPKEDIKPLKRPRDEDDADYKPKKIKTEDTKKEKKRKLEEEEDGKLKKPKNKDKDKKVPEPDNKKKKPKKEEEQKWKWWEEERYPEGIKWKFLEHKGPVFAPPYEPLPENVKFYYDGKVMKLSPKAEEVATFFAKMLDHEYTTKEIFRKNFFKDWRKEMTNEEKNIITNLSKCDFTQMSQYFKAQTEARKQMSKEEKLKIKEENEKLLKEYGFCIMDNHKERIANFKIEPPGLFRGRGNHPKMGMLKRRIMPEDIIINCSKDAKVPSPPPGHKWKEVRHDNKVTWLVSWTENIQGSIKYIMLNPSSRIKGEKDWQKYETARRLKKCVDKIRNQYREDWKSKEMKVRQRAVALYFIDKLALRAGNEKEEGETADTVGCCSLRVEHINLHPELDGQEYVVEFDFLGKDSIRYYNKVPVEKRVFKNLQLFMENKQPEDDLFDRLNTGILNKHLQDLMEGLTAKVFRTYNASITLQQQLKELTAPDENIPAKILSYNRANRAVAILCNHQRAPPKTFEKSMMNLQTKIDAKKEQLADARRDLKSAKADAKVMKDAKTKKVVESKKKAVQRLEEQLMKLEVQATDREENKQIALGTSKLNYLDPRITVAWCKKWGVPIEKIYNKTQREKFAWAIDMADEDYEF
How it was run: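 About 2 nM of it is incubated with recombinant Top1 in 10 mM Tris-HCl pH 7.5, 50 mM KCl, 5 mM MgCl2, 0.1 mM EDTA and 15 μg/mL BSA, with compound, for 20 min at 25 °C. Reactions are stopped with 0.5% SDS, run on 20% denaturing PAGE, and cleavage is scored semiquantitatively (0 to ++++) against 1 μM CPT.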

CCRF-CEM = assay: Antiproliferative activity against human CCRF-CEM cells; type: functional
HOP-62 = assay: Antiproliferative activity against human HOP62 cells; type: functional
CAKI-1 = assay: Antiproliferative activity against human Caki1 cells; type: functional
HCT-116 = assay: Antiproliferative activity against human HCT116 cells; type: functional
HCC 2998 = assay: Antiproliferative activity against human HCC2998 cells; type: functional
ACHN = assay: Antiproliferative activity against human ACHN cells; type: functional
RPMI-8226 = assay: Antiproliferative activity against human RPMI8226 cells; type: functional
MDA-MB-435 = assay: Antiproliferative activity against human MDA-MB-435 cells; type: functional

| GI50 (DU-145) | GI50 (OVCAR-3) | inhibition [1] | GI50 (HCT-116) | GI50 (MDA-MB-435) | SMILES | GI50 (SF-539) | GI50 (SN12C) | GI50 (UACC-62) | GI50 (HOP-62) | further results |
| --- | --- | --- | --- | --- | --- | --- | --- | --- | --- | --- |
| 260 nM | 210 nM | Active | 160 nM | – | COc1cc2cnc3c(c2cc1OC)Cc1c-3cc2c(c1Cn1ccnc1)OCO2 | 280 nM | 600 nM | 210 nM | 350 nM | GI50 (MCF7): 90 nM; GI50 (COLO 205): 510 nM; GI50 (MOLT-4): 60 nM; GI50 (IGROV-1): 120 nM; GI50 (SF-295): 150 nM; GI50 (NCI-H460): 130 nM; GI50 (SR): 12 nM; GI50 (U-251): 160 nM; GI50 (CCRF-CEM): 37 nM; GI50 (CAKI-1): 290 nM; GI50 (HCC 2998): 1100 nM; GI50 (ACHN): 280 nM; GI50 (RPMI-8226): 41 nM |
| – | – | Active | – | – | COc1cc2cnc3c(c2cc1OC)Cc1c-3cc2c(c1CN1CCN(C)CC1)OCO2 | – | – | – | – | – |
| 28 nM | – | Active | > 100000 nM | < 10 nM | COc1cc2cnc3c(c2cc1OC)Cc1cc2c(cc1-3)OCO2 | < 10 nM | > 100000 nM | < 10 nM | 72 nM | – |
| 730 nM | 730 nM | Active | 640 nM | 2500 nM | COc1cc2cnc3c(c2cc1OC)Cc1c-3cc2c(c1CN1CCCC1)OCO2 | 1900 nM | 4400 nM | 6700 nM | 1200 nM | – |

The next lines start with the compound.

| SMILES | GI50 (DU-145) | GI50 (OVCAR-3) | inhibition [1] | GI50 (HCT-116) | GI50 (MDA-MB-435) | GI50 (SF-539) | GI50 (SN12C) | GI50 (UACC-62) | GI50 (HOP-62) | further results |
| --- | --- | --- | --- | --- | --- | --- | --- | --- | --- | --- |
| COc1cc2cnc3c(c2cc1OC)Cc1c-3cc2c(c1CN(C)C)OCO2 | 1600 nM | 1400 nM | Active | 1500 nM | 16000 nM | 14000 nM | 13000 nM | 12000 nM | 6700 nM | – |
| COc1cc2c3c(n(C)c(=O)c2cc1OC)-c1cc2c(cc1C3=O)OCO2 | 37000 nM | – | Active | 35000 nM | 96000 nM | 41000 nM | 68000 nM | 4200 nM | 1300 nM | – |
| CC[C@@]1(O)C(=O)OCc2c1cc1n(c2=O)Cc2cc3ccccc3nc2-1 [CAMPTOTHECIN] | 10 nM | – | – | 30 nM | 40 nM | 10 nM | 20 nM | 10 nM | 10 nM | – |
| COc1cc2cnc3c(c2cc1OC)Cc1c-3cc2c(c1CN(C)CCN(C)C)OCO2 | 3400 nM | 7400 nM | Active | 1900 nM | – | 11000 nM | > 100000 nM | 730 nM | 1500 nM | – |
| COc1cc2cnc3c(c2cc1OC)Cc1c-3cc2c(c1C)OCO2 | > 100000 nM | 5800 nM | Active | 890 nM | > 100000 nM | 4600 nM | > 100000 nM | 700 nM | 7300 nM | – |
| COc1cc2cnc3c(c2cc1OC)Cc1c-3cc2c(c1CN1CCOCC1)OCO2 | 1900 nM | 1700 nM | – | 1400 nM | – | 1800 nM | 2300 nM | 100000 nM | 2100 nM | – |

Reference: ChEMBL document CHEMBL1157593, “Structure-based design, synthesis, and biological studies of new anticancer norindenoisoquinoline topoisomerase I inhibitors” (2010)
